These results are taken from the EternaBench riboswitch data.

The test system of this data set is MS2 coat protein. Briefly: apparent Kd, MS2 coat protein; higher = weaker binding; RNA-MaP array; FMN 200 µM where present. The procedure, abridged: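 The apparent Kd is the median of filtered binding-curve fits, one per cluster, to green signal normalised to red-channel RNA signal and control-cluster median Fmax. The clusters were on Illumina sequencing chips, and stalled E. coli RNA polymerase had transcribed the designs on them. Titration used SNAP-549-labelled MS2 coat protein from 0.7 or 1.5 nM, doubling to 3 µM, without and then with constant ligand, in 100 mM Tris-HCl pH 7.5, 80 mM KCl, 4 mM MgCl2, BSA, DTT, yeast tRNA and Tween-20.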

Where [1] appears, read: designed as: OFF switch for flavin mononucleotide, no ligand.
The mark [2] stands for this setting: ligand present: flavin mononucleotide, designed as: OFF switch for flavin mononucleotide.
Setting [3] is: designed as: ON switch for flavin mononucleotide, no ligand.
Setting [4] is: ligand present: flavin mononucleotide, designed as: ON switch for flavin mononucleotide.

The apparent Kd is a dissociation constant that holds for the conditions of the assay. With “GCUGACGAUGUAGGAUAUCAGUAUAAUAAAUACUGAGAAGGACAUGAGGAUCACCCAUGUCUCCAACGUCAGCAGAGGAAACUC”, the “apparent Kd” value was 15.9 nM under setting [1] and 16.8 nM under setting [2].

Regarding “GCCUUAUCGGUCAGGAUAUACACCUGUUAGUUGUUGUAGAAGGGACAUGAGGAUCACCCAUGUACAUUACAUUG”, the “apparent Kd” value reads like this: under setting [1], 23.1 nM; under setting [2], 40.1 nM.

As to “UCGGCGCGAGGAUAUACGUUUGCGCGUUUUCGUUUUCGCGUACAUGAGGAUCACCCAUGUAGAAGGCGCGCCGC”, the “apparent Kd” value is, setting by setting: under setting [1], 16.6 nM; under setting [2], 32.1 nM.

Consider “UAUUUAUAGCAAGGAUAUGAUUAUUAUUAUUUAUCAGAAGGUGCACAUGAGGAUCACCCAUGUUUUAUAAUUUGUAAUUUAAUU”, for which the “apparent Kd” value under setting [1] came out at 55.6 nM and the “apparent Kd” value under setting [2] turned out to be 21.8 nM.

As for “CCGAGGCUAGGAUAUUGACGAUAAUACAUGAGGAUCACCCAUGUGAGUCGUGUAUGCGCGCAAGAAGGAGUAAUAA”, the “apparent Kd” value stood at 14 nM under setting [1] and 17.6 nM under setting [2].

As to “ACAUGAGGAUCACCCAUGUGAACAUAGGAUAUUGGUGAUCAGGCGUGUUAUACAGGAUAGGUCUGCGAGAAGGGUGCACGUUGC”, the “apparent Kd” value is, setting by setting: under setting [3], 540 nM; under setting [4], 146 nM.

Consider “CGGGAGUCAGGAUAUACGAACAUGUCGCCAGAUGUCAAGGUACAUGAGGAUCACCCAUGUAGAAGGGAGGAGGG”, for which the “apparent Kd” value was 60.5 nM under setting [1] and 32.7 nM under setting [2].

For the sequence “GUGUACAGAGGAUAUACAUAAGCAUGGAAACAUGCUACUUCACAUGAGGAUCACCCAUGUAGAAGGCUGUACAC”, the “apparent Kd” value under setting [1] turned out to be 14.5 nM and the “apparent Kd” value under setting [2] was 15.4 nM.

In the case of “GUGUACAGAGGAUAUACACGAGUAGUUACGAAAGUAACUACACAUGAGGAUCACCCAUGUAGAAGGCUGUACAC”, the “apparent Kd” value by setting is: under setting [1], 25 nM; under setting [2], 30.3 nM.

With “AGUUAAUAUCGAGGAUAUGUCUAGACACAUGAGGAUCACCCAUGUAUGUGUAUAGAAGGCGAAAUUAAAAGCAUGUUACAUGCA”, the “apparent Kd” value reads like this: under setting [3], 31.1 nM; under setting [4], 19.5 nM.

Regarding “UUGAACAUAGGAUAUAGUUGUUUGUACAUGAGGAUCACCCAUGUUAUGUAUGUUUUGUUUCUAGAAGGAUGUUGAU”, the “apparent Kd” value by setting is: under setting [1], 37.7 nM; under setting [2], 32.3 nM.

Regarding “UGUCAUUUACAGAAGGGUAGUUGGGUUAUACAUGAGGAUCACCCAUGUUAUACAGGAUAUGUGUAAAGUUAUUAUUAAAGUACA”, the “apparent Kd” value by setting is: under setting [1], 30.1 nM; under setting [2], 36 nM.

Regarding “AUGUACCGGUGAGGAUAUUUUUAAUAGAACUUUAUGAUAUACAUGAGGAUCACCCAUGUUACUUUAAAGAAGGCAUCGGAUUAA”, the “apparent Kd” value by setting is: under setting [1], 17.7 nM; under setting [2], 14.2 nM.

Consider “GCGAGUAAAGCAGGAUAUCUAUUGUCUCGGAAACAUGAGGAUCACCCAUGUAGAGAAGGGCUAAGUCAUACAAUUCGAACUCGC”, for which the “apparent Kd” value by setting is: under setting [1], 11.2 nM; under setting [2], 10.8 nM.

As to “GUGCUCAUGUAAGGAUAUGCAGCCGUUUCGGCUGCAGAAGGUACUAUAAUACAUGAGGAUCACCCAUGUCUCUAUAAUUUGGUG”, the “apparent Kd” value was 113 nM under setting [3] and 239 nM under setting [4].

On to “GUGCGAGCCACAGGAUAUCUACAAAUUUACUGUAGAGAAGGGUGACCUCGUGCACCACAUGAGGAUCACCCAUGUAACUAGGCG”, for which the “apparent Kd” value is 26.3 nM under setting [3] and 53 nM under setting [4].

Consider “CUGCUGGAGCUUUGCUCUAGUCGUACAUGAGGAUCACCCAUGUAGGAUAUGGUAGGCUUUGCUUACUAGAAGGAUAGAGUGGUC”, for which the “apparent Kd” value runs as follows: under setting [1], 76.4 nM; under setting [2], 32.8 nM.

On to “GAUAGGACAGAGAAGGACGUAGCUAGAGAUACUAGCAUAAAGUCUUCAACAUGAGGAUCACCCAUGUAGGAUAUCUGUCCUAUC”, for which the “apparent Kd” value under setting [1] came out at 6.43 nM and the “apparent Kd” value under setting [2] amounted to 6.64 nM.

On to “UUAAAUCAUGUAGGAUAUGCAUGGCGAAGCUACGCAGAAGGACAUGAGGAUCACCCAUGUUCUAGCGUCUCAGUAGAGAUGCAA”, for which the “apparent Kd” value under setting [1] is 18.4 nM and the “apparent Kd” value under setting [2] was 63.3 nM.

For “AGAAAGGCAGGAUAUACAUGAGGAUCACCCAUGUUAAGAGUGACGGAAACGUCACGAAGUAGAAGGGCCAAGAA”, the “apparent Kd” value under setting [1] is 21.1 nM and the “apparent Kd” value under setting [2] is 18.7 nM.

Consider “AUGACGGCAGGAUAUACAUGAGGAUCACCCAUGUAAAUUUUUCGUUUACCUUGACCGUGUAGAAGGGCCCAACC”, for which the “apparent Kd” value came to 14.5 nM under setting [1] and 16.1 nM under setting [2].

As for “GGUCCAUCAUGAGGAUAUGGCACCUUAUUGGUGCCAGAAGGCAUGUCUAUUGACAUGAGGAUCACCCAUGUAUUAAUUUGGACC”, the “apparent Kd” value is, setting by setting: under setting [3], 1040 nM; under setting [4], 80.7 nM.

For “GCCAUCGCAUGAGGAUAUGCUCCCGUUUCGGGAGCAGAAGGCAUGUCAUAAGACAUGAGGAUCACCCAUGUGGUAAAGAUGGCA”, the “apparent Kd” value under setting [3] amounted to 237 nM and the “apparent Kd” value under setting [4] came to 10.3 nM.

With “GAGAAGAGGGAAGGAUAUACAUGAGGAUCACCCAUGUAGAUAGGUAAAAUAGGAAGAAGAAGAAUGUAGAAGGUCCGGUUUGUU”, the “apparent Kd” value by setting is: under setting [1], 15.2 nM; under setting [2], 15.9 nM.

In the case of “UGAUAGCACAGAGGAUAUGCGUAGAGUUAUCACUACAUGAGGAUCACCCAUGUAGAAGGCUGUGCUAUCUAAGUCGGAAACGAC”, the “apparent Kd” value is 5.89 nM under setting [1] and 6.17 nM under setting [2].

For the sequence “UUGAGGUCAGGAUAUGCAUGGCGGGACUUGCGUCGUGGCGUGCAGAAGGGACAUGAGGAUCACCCAUGUGGAGC”, the “apparent Kd” value is, setting by setting: under setting [1], 75.2 nM; under setting [2], 211 nM.

With “GGUGGGUUGCUACCGGCACAUGAGGAUCACCCAUGUUUUGGGAAGGAUAUGGUACCUAUUUGGUACCAGAAGGUCCCGUUGGUG”, the “apparent Kd” value worked out at 330 nM under setting [3] and 239 nM under setting [4].

For the sequence “AGUGGACAUGAGGAUCACCCAUGUAUGCUGGCAUGAGGAUAUCCGAUUCGUUUCGACUAAGGAGAAGGCAUAGCCC”, the “apparent Kd” value under setting [3] turned out to be 97.2 nM and the “apparent Kd” value under setting [4] was determined as 31.3 nM.

Regarding “AAUAACAGAGGAUAUACUAUUUUAUGUAUUUAUUAUUUUAAACAUGAGGAUCACCCAUGUAGAAGGCUGAUUGA”, the “apparent Kd” value runs as follows: under setting [1], 29.9 nM; under setting [2], 28.4 nM.

Turning to “GCCAUCGCAUGAGGAUAUGCUCGGGUUUCCCGAGCAGAAGGCAUGCCAUAAGACAUGAGGAUCACCCAUGUAGUUAAGAUGGCA”, the “apparent Kd” value turned out to be 5.36 nM under setting [3] and 5.4 nM under setting [4].

Regarding “AUAGGUCAAGGAUAUACAUGAGGAUCACCCAUGUAAAUAACUCCAUCCAACUCCACAAGUAGAAGGUGAAAUAA”, the “apparent Kd” value reads like this: under setting [1], 17 nM; under setting [2], 16.5 nM.

Consider “GAUAAACAUGAGGAUCACCCAUGUGUGAAUAUGGGAGGAUAUACGUGGACCGUAGUCCGCGUAGAAGGCCUAAUUG”, for which the “apparent Kd” value was 225 nM under setting [3] and 40.4 nM under setting [4].

On to “GGGUCCAUCGGAGGAUAUCAUGUAAAUACAUGAGGAUCACCCAUGUCGAUGGAGACAUCGGAGAUUGAGAAGGCCGAUGUACCG”, for which the “apparent Kd” value by setting is: under setting [3], 209 nM; under setting [4], 10.5 nM.

In the case of “CGAGUGUGAGGAUAUCCAGCCGGUGGGAUUACGUCGACGCUGGAGAAGGCACAUGAGGAUCACCCAUGUGGACA”, the “apparent Kd” value under setting [1] came to 111 nM and the “apparent Kd” value under setting [2] stood at 234 nM.

On to “CGUGACGACAUAGGAUAUUGUUACAUGAGGAUCACCCAUGUCAACCAUUUAUCUCAAAUUGUUGACAAGAAGGAUGUGGUCACG”, for which the “apparent Kd” value under setting [3] was 32.6 nM and the “apparent Kd” value under setting [4] turned out to be 11.6 nM.

As to “GGAUGGUAGGGAGGAUAUGACAUGAGGAUCACCCAUGUGAAACGUCCUAGGUCAGAAGGCCCAUAAGUCAAAACCCAAAAUGUG”, the “apparent Kd” value under setting [1] stood at 16.7 nM and the “apparent Kd” value under setting [2] was 153 nM.

Consider “GGUCCACAUGAGGAUCACCCAUGUUAGGAUAUCUCCCGCCUCCUCACUGGAGACGGACAGAGAAGGAACAUCAA”, for which the “apparent Kd” value is, setting by setting: under setting [1], 23.6 nM; under setting [2], 74.7 nM.

Take “AACAGUCUGGAGGAUAUGCUGGAUGAAUAUCUGGCAGAAGGCUGGACAUGAGGAUCACCCAUGUAAAUACUACC”: the “apparent Kd” value was determined as 27.1 nM under setting [1] and 54.5 nM under setting [2].

Consider “GGUUAUUGCAAGGAUAUGCUUUUUUUUGAUAUUGCAGAAGGUGCAACAUGAGGAUCACCCAUGUUGGAUGGGUU”, for which the “apparent Kd” value is 119 nM under setting [1] and 162 nM under setting [2].

In the case of “CCGGAUACGGGUAGCCUGACAUGAGGAUCACCCAUGUGAUCCUAGGAUAUGGAUCCUAAUUGGAUCCAGAAGGAGGUUGGCUAC”, the “apparent Kd” value under setting [3] is 860 nM and the “apparent Kd” value under setting [4] worked out at 436 nM.

For “UUGAAGUCAUCAGGAUAUAGUAUUAAAGACAUUUAUUUUUUCAUACAUGAGGAUCACCCAUGUCGCUAGAAGGGAUUAUAGAUU”, the “apparent Kd” value came out at 51.8 nM under setting [1] and 49.2 nM under setting [2].

For “AAAUUAAGAAGAGGAUAUUGACAUGAGGAUCACCCAUGUAUUUGGGAGUGUUUACUGAAUUCUUACGAGAAGGCUUACGAAAUU”, the “apparent Kd” value under setting [1] amounted to 221 nM and the “apparent Kd” value under setting [2] was 212 nM.

For the sequence “UUUCAGCUCACAUGAGGAUCACCCAUGUCGGUUCGCCCGGACAGAAGGCACCCAUGACAAUGCGGUGAGGAUAUGUCAGCAAGG”, the “apparent Kd” value under setting [3] amounted to 193 nM and the “apparent Kd” value under setting [4] came out at 19.3 nM.

Turning to “AAAACGGUAGGAUAUACAGUCCGUUGUCGAAUGAUGAAAAGACAUGAGGAUCACCCAUGUAGAAGGACCGAAAA”, the “apparent Kd” value by setting is: under setting [1], 54.8 nM; under setting [2], 125 nM.

In the case of “GCUAGUCAUGUCAGGAUAUGCAGUUCCUUGGAACUGCAGAAGGGACAUGAGGAUCACCCAUGUGCCUAGCUAGC”, the “apparent Kd” value runs as follows: under setting [1], 41.1 nM; under setting [2], 357 nM.

As for “CAAUUGGCACAGAAGGGUGACAUGAGGAUCACCCAUGUAGCGUGGCUCUCAGGAGGAGCCACGCCACAGGAUAUGUGCGGGCAC”, the “apparent Kd” value is, setting by setting: under setting [3], 33.2 nM; under setting [4], 63.2 nM.

“GCUGAUGCAGGAUAUAUAUGAAGCGUUCGAAUAGAAUGCGAACAUGAGGAUCACCCAUGUAGAAGGGCAUUGGC”: the “apparent Kd” value reads like this: under setting [1], 14.6 nM; under setting [2], 20.1 nM.

As to “CGAUGUUAUGUCAGGAUAUACAUUGCGAAAGCAAUGUAGAAGGGACAUGAGGAUCACCCAUGUCCUAACCAUCG”, the “apparent Kd” value reads like this: under setting [1], 13.1 nM; under setting [2], 17.1 nM.
